Measured values published in ChEMBL document CHEMBL1139299, “Facilitated phospholipid translocation in vesicles and nucleated cells using synthetic small molecule scramblases” (Bioorg Med Chem, 2009).

Experiments:
Format in all cases: functional
[1] = tested on: Jurkat; assay: Cytotoxicity against human Jurkat cells by MTT assay; details: read-out: LD50 (the source's name)
Summary of the method: (§1)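 Cells (Jurkat and LNCaP grown in RPMI with 10% FBS) were seeded at ≥5 × 10^4 cells/mL, dosed from DMSO stock for 24 h, then given fresh medium plus MTT (Jurkat pelleted first). After 4 h, SDS in 0.01 M HCl was added for 18 h at 37°C. A570 was read. % living cells was calculated against a no-cell blank and a DMSO-only control, and LD50 was reported.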

[2] = tested on: LNCaP; assay: Cytotoxicity against human LNCAP cells by MTT assay; details: read-out: LD50 (the source's name); summary of the method: as §1
[3] = tested on: PC-3; assay: Cytotoxicity against human PC3 cells by MTT assay; details: read-out: LD50 (the source's name)
Summary of the method: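 PC3 cells grown in Ham's F-12K with 10% FBS were seeded at ≥5 × 10^4 cells/mL, dosed from DMSO stock for 24 h, then given fresh growth medium plus MTT for 4 h. SDS in 0.01 M HCl was added for 18 h at 37°C, 5% CO2. A570 was read. % living cells was calculated against a no-cell blank and a DMSO-only control, and LD50 was reported.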

[4] = tested on: PC-3; assay: Induction of endogenous phospholipidserine distribution in human PC3 cells at 100 uM by Annexin-V-FITC
Summary of the method: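 PC3 cells detached with trypsin at 90% confluency and resuspended in TES buffer (5 mM TES, 100 mM NaCl, pH 7.4) at 1 × 10^5 cells/mL. Scramblase added from DMSO stock, 100 μM final, 2 h at 37°C, 5% CO2. Pelleted, resuspended in binding buffer, stained 15 min at 37°C with Annexin V-FITC plus 7AAD (500 ng/mL) to exclude necrotic cells. Annexin-positive fraction read by flow cytometry; three independent experiments.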

Compound	CC50 [1]	CC50 [2]	CC50 [3]	Activity [4]
Cc1ccc(NC(=O)NCCN(CCNS(=O)(=O)c2ccc(C)cc2)CCNS(=O)(=O)c2ccc(C)cc2)cc1	> 100 µM	> 100 µM	> 100 µM	
Cc1ccc(S(=O)(=O)NCCN(CCNC(=O)Nc2ccccc2)CCNS(=O)(=O)c2ccc(C)cc2)cc1	> 100 µM	> 100 µM	> 100 µM	< 5%
Cc1ccc(S(=O)(=O)NCCN(CCNC(=O)Nc2ccc(C(F)(F)F)cc2)CCNS(=O)(=O)c2ccc(C)cc2)cc1	> 100 µM	> 100 µM	> 100 µM	
Cc1ccc(S(=O)(=O)NCCN(CCNC(=O)Nc2ccc(Br)cc2)CCNS(=O)(=O)c2ccc(C)cc2)cc1	> 100 µM	> 100 µM	> 100 µM	
Cc1ccc(S(=O)(=O)NCCN(CCNC(=O)Nc2ccc(C(C)(C)C)cc2)CCNS(=O)(=O)c2ccc(C)cc2)cc1	> 100 µM	> 100 µM	> 100 µM	
CC(=O)c1ccc(NC(=O)NCCN(CCNS(=O)(=O)c2ccc(C)cc2)CCNS(=O)(=O)c2ccc(C)cc2)cc1	> 100 µM	> 100 µM	> 100 µM	
COc1ccc(NC(=O)NCCN(CCNS(=O)(=O)c2ccc(C)cc2)CCNS(=O)(=O)c2ccc(C)cc2)cc1	> 100 µM	> 100 µM	> 100 µM	
Cc1ccc(S(=O)(=O)NCCN(CCNC(=O)Nc2ccc(OC(F)(F)F)cc2)CCNS(=O)(=O)c2ccc(C)cc2)cc1	> 100 µM	> 100 µM	> 100 µM	
Cc1ccc(S(=O)(=O)NCCN(CCNCc2ccccc2)CCNS(=O)(=O)c2ccc(C)cc2)cc1	25 µM	40 µM	25 µM	
Cc1ccc(S(=O)(=O)NCCN(CCNC(=O)Nc2ccc(C#N)cc2)CCNS(=O)(=O)c2ccc(C)cc2)cc1	> 100 µM	> 100 µM	> 100 µM	
Cc1ccc(S(=O)(=O)NCCN(CCNC(=O)Nc2ccc(Oc3ccccc3)cc2)CCNS(=O)(=O)c2ccc(C)cc2)cc1	> 100 µM	> 100 µM	> 100 µM	
Cc1ccc(S(=O)(=O)NCCN(CCNC(=O)Nc2ccc([N+](=O)[O-])cc2)CCNS(=O)(=O)c2ccc(C)cc2)cc1	> 100 µM	> 100 µM	> 100 µM	< 5%
Cc1ccc(S(=O)(=O)NCCN(CCNC(=S)Nc2ccc(Cl)cc2)CCNS(=O)(=O)c2ccc(C)cc2)cc1	15 µM	15 µM	25 µM	
Cc1ccc(S(=O)(=O)NCCN(CCNC(=O)Nc2ccc(Cl)cc2)CCNS(=O)(=O)c2ccc(C)cc2)cc1	> 100 µM	> 100 µM	> 100 µM	
Cc1ccc(S(=O)(=O)NCCN(CCNC(=O)Nc2ccc(C(C)C)cc2)CCNS(=O)(=O)c2ccc(C)cc2)cc1	> 100 µM	> 100 µM	> 100 µM	< 5%
Cc1ccc(S(=O)(=O)NCCN(CCNC(=O)[C@H](N)Cc2ccccc2)CCNS(=O)(=O)c2ccc(C)cc2)cc1	25 µM	40 µM	15 µM	
